GSK3B inh = human GSK3beta kinase inhibition; 300,000 tested, 0.038% active; P49841; activity score (negative = inhibition), % at 10 µM; GST-GSK3beta kinase, ADP-Glo luminescence, 60 min; stronger effect = lower value;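 active means more than half of replicate wells score below -50%, meaning over 50% inhibition versus plate controls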;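 further: 0% = median DMSO wells and -100% = median GW8510 positive control wells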
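Assay system: GST-fused GSK3beta enzyme, cell-free / Medium: Tris pH 7.5 buffer with MgCl2, DTT, BSA, heparin / Also added: peptide substrate plus 25 µM ATP (final) / Compound: 10 µM single point / Timing: kinase reaction with compound 60 min at room temperature / Detection: ADP-Glo luminescence / Benchmarks: DMSO neutral wells and GW8510 at 20 µM as positive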
Dyrk1A ADPGlo = blocks rat Dyrk1A kinase activity | AID 504441 | Q63470 | 310,000 tested, 0.43% active | ADP-Glo luminescence, NFATc1 peptide | inhibition, % at 12.5 µM; in the data active means inhibition above about 50%;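 further: plate controls were vehicle with enzyme for no effect and no enzyme for full effect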
GSK3A inh = blocks human GSK-3 alpha kinase; P49840; ADP-Glo luminescence, 60 min; inhibition, % at 10 µM; 320,000 tested, 0.1% active; AID 2650;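 active means more than half of replicates show inhibition above 20%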;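 further: GST-tagged GSK-3 alpha with peptide substrate and 25 µM ATP; 0% = DMSO neutral wells and 100% = GW8510 positive control wells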
CDK5 inh = inhibitors of human CDK5/p35 kinase | AID 488839 | 330,000 tested, 0.01% active | Recombinant CDK5/p35, ADP-Glo luminescence, 60 min | inhibition, % at 10 µM;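 active means highest replicate inhibition of at least 50% and at least 75% of replicates reaching 50%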;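 further: plate controls were DMSO neutral control for no effect and GW8510 at 10 µM for full effect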
STK33 inh = inhibitors of human STK33 kinase | 320,000 tested, 0.073% active | purified STK33, MBP phosphorylation, ADP-Glo luminescence | inhibition, % at 10 µM;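 active means inhibition at or above 25%, using the most active replicate where run in duplicate; inactive means inhibition below 25%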
Target sequence (Q9BYT3 whole entry, looked up): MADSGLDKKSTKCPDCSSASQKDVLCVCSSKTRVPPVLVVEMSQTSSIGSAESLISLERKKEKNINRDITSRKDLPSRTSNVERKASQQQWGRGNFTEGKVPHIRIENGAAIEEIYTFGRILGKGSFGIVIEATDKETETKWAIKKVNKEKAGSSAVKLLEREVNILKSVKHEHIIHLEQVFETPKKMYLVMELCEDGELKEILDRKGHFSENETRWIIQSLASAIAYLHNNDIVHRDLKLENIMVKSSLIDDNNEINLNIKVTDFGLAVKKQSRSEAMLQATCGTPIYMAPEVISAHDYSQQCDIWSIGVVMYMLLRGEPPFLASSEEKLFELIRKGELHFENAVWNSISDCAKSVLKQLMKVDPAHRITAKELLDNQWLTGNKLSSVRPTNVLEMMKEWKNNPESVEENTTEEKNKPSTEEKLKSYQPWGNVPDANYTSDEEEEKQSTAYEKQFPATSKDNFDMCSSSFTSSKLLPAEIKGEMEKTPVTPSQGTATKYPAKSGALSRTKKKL
Active calls of the source: *; / = not tested or not shown. Shown is part of a subset that was picked to be rich in hits.

SMILES	GSK3B inh	Dyrk1A ADPGlo	GSK3A inh	CDK5 inh	STK33 inh
CN(C)S(=O)(=O)c1ccc(Cl)c(NC(=O)COC(=O)CNS(=O)(=O)c2c(F)cccc2F)c1	/	-7	/	-1	/
Cc1[nH]nc(C(F)(F)F)c1N=NN1CCOCC1	/	4	/	-1	/
Nc1nc(=O)n(C2CCCCO2)cc1Br (stereo unspecified)	/	/	/	-1	/
CC(C)(C)S(=O)N1Cc2ccc(CO)cc2[C@@H]1CCO (stereo partly specified)	/	/	/	-2	/
CN(C)Cc1c(C(=O)N/N=C/c2ccoc2)nnn1-c1nonc1N	-1	25	0	2	1
CSc1nc(-c2cccs2)c(C#N)c(=O)[nH]1	3	48	1	0	1
O=C(O)/C=C\C(=O)Nc1ccccc1C(=O)N1CCC(O)(c2ccc(Cl)cc2)CC1	/	6	/	-1	/
CCC(=O)Nc1c(C#N)c2nc3ccccc3nc2n1C1CCCCC1	-11	44	10	5	-2
COc1cc(/C=N/NC(=O)c2sc(N)c(C#N)c2C)cc(Br)c1O	-11	6	62*	1	1
CCC(C(=O)Nc1ccc2[nH]ncc2c1)c1ccccc1 (stereo unspecified)	2	26	12	4	26*
Clc1ccc(/C=N/Nc2ncnc3nc[nH]c23)cc1	-36	14	61*	11	6
CCOc1ccc(-c2cc(CCCC(=O)N3CCN(c4ccc(OC)cc4)CC3)no2)cc1	5	5	-1	2	-1
C=CCNc1nc(N)c([N+](=O)[O-])c(NCCO)n1	-18	-1	-3	4	-1
CC(=O)n1cc(-c2ccncc2)c2ccccc21	-13	69*	23	2	10
CC(C)C[C@@H](CNCC(=O)[C@H](Cc1ccccc1)NC(=O)c1[nH]cnc1C(=O)N[C@@H](C)CN)NC(=O)c1nc[nH]c1C(=O)N[C@@H](C)C(=O)O	/	/	/	0	/
O=C1CCn2c1c(O)c1ccccc1c2=O	/	5	/	1	/
CCOc1ccc(CCN2C(=S)N([C@@H](CC(C)C)CN3CCCC3CN3C(=S)NC[C@@H]3CC(C)C)C[C@@H]2CC(C)C)cc1 (stereo partly specified)	/	/	/	0	/
CCCn1c(N)c(N(CCOC)C(=O)CSc2cc(C)c3ccccc3n2)c(=O)[nH]c1=O	/	-5	/	-1	/
COc1ccc(NC(=O)c2cc([N+](=O)[O-])ccc2O)cc1	1	32	0	2	37*
CCN(CC)CCCNc1nc(N)c([N+](=O)[O-])c(N2CCCCCC2)n1	-16	11	54*	0	-1
COCCNc1nc(N)c([N+](=O)[O-])c(NC2CCCCC2)n1	-19	3	61*	-1	1
O=c1cc(-c2ccc(O)c(O)c2)oc2cc(O)cc(O)c12	-35	91*	27	15	-1
CN1CCc2c(sc3c2c(=O)n(-c2ccccc2)c2n[nH]c(=S)n32)C1	-50*	47	80*	0	36*
CC(C)CC(=O)Nc1ncc([N+](=O)[O-])s1	-1	14	80*	5	1
Nc1nonc1-n1nnc(C(=O)N/N=C/c2cccc(O)c2)c1CN1CCCC1	-25	18	/	1	1
SMILES	GSK3B inh	Dyrk1A ADPGlo	GSK3A inh	CDK5 inh	STK33 inh
COc1ccc(C=O)c(OCc2cn(CC(=O)c3ccc(O)cc3)nn2)c1	/	13	/	1	/
COc1ccc(C2=CC3=C(Br)C(=O)C(C)(O)C(=O)C3=CO2)cc1 (stereo unspecified)	2	4	0	3	29*
O=C(NCCCCc1ccccc1)c1cccc(NC(=O)C2CCCC2)c1	/	/	/	1	/
COCCNc1nc(N)c([N+](=O)[O-])c(NCC2CCCO2)n1 (stereo unspecified)	-53*	34	68*	1	0
O=C(Nc1ccncc1)Nc1ccccn1	-62*	11	72*	12	8
CCCCC(=O)Nc1ncc([N+](=O)[O-])s1	-61*	15	81*	7	-1
CCCCN(C(=O)c1ccc(S(=O)(=O)N(C)c2ccccc2)cc1)c1c(N)n(CCC)c(=O)[nH]c1=O	/	1	/	-8	/
Nc1cc2c(cc1Cl)-c1ccc(Cl)cc1C2=O	/	/	/	1	/
CC(=O)Oc1ccc2c3c(c(=O)oc2c1)CCCC3	0	-1	3	2	1
Cc1c(C(=O)OCC(=O)N2C(C)CCCC2C)oc2ccccc12 (stereo unspecified)	0	-7	3	0	1
C[C@H](O)[C@@H]1C(=O)N2CCc3ccc(N4CCOCC4)cc3[C@@H]2C[C@@H]1N(C)C(=O)Nc1ccccc1	/	/	/	-2	/
CN1CCN(C=NC2=NN(c3cccc(C(F)(F)F)c3)CC2)CC1	0	-1	0	-2	30*
CCOc1ccc(-c2cc(CCCC(=O)NCCCOC)no2)cc1	2	-1	0	-1	28*
O=c1c2ccccc2oc2ccc(NCCCN3CCOCC3)cc12	2	5	3	3	50*
CC12CCC3c4cc(CN5CCOCC5)c(O)cc4CCC3C1CCC2=O (stereo unspecified)	/	-1	/	-2	/
CN1/C(=C/C=C(/C#N)C(N)=O)C(C)(C)c2ccccc21	-35	11	63*	4	3
CC(=O)n1cc(/C=N/NC(=O)c2sc(C)nc2C)c2ccccc21	-2	2	8	/	0
CCN(CC)Cc1c(C(=O)N/N=C/c2ccncc2)nnn1-c1nonc1N	2	9	101*	0	4
CC(=O)N[C@@H](Cc1c[nH]c2ccccc12)C(=O)OCC(=O)Nc1cc(C)on1	/	-2	/	1	/
O=C(CSc1nc2[nH]ncc2c(=O)n1-c1ccccc1)NCCc1ccccc1	-38	48	54*	-4	0
COc1ccc2c(c1OC)OCC2C (stereo unspecified)	/	2	/	-2	/
N#Cc1c(N)[nH]c2ccc(Sc3ccccc3)cc12	/	3	/	1	/
C=C(CN(C)C)C(=O)c1ccc2c(c1)OCO2	/	/	/	0	/
Nc1nc(NCCOCCO)nc(NCC2CCCO2)c1[N+](=O)[O-] (stereo unspecified)	-60*	-3	60*	1	-1
O=c1c(O)c(-c2ccc(O)c(O)c2)oc2cc(O)cc(O)c12	-45	4	57*	-3	38*
Cc1cc(C(=O)O)ccc1N=Cc1c(O)ccc2ccccc12	1	/	0	0	26*
O=C(O)CCC1c2cc3c4cc2OC2Oc5cc6c(cc51)C(CCC(=O)O)c1cc5c7cc1OC(O6)c1cc6cc(c1)Oc1cc(cc(C(=O)O)c1)Oc1cc8cc(c1)C(Oc1cc(c(cc1C5CCC(=O)O)C3CCC(=O)O)OC(O4)c1cc(cc(c1)Oc1cc(cc(C(=O)O)c1)O8)Oc1cc(cc(C(=O)O)c1)Oc1cc(cc2c1)Oc1cc(cc(C(=O)O)c1)O6)O7 (stereo unspecified)	2	/	-305	/	30*

Screening results deposited in PubChem by Broad Institute.
